Source: PubChem (The Scripps Research Institute Molecular Screening Center)
TAAR1 antagonist = antagonists of human TAAR1; CHO RD-HGA16 TAAR1, Fluo-8 calcium fluorescence, antagonist; 1.5% of 360,000 active; AID 624466; Q96RJ0; inhibition, % at 3 µM;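 active = inhibition above a per-plate cutoff, the mean inhibition of test compounds on that plate plus 3 SD, cut at about 49% in these data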;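 note: 0% = DMSO plus EC80 beta-PEA response and 100% = DMSO alone without agonist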
Target sequence (Q96RJ0 whole entry, looked up): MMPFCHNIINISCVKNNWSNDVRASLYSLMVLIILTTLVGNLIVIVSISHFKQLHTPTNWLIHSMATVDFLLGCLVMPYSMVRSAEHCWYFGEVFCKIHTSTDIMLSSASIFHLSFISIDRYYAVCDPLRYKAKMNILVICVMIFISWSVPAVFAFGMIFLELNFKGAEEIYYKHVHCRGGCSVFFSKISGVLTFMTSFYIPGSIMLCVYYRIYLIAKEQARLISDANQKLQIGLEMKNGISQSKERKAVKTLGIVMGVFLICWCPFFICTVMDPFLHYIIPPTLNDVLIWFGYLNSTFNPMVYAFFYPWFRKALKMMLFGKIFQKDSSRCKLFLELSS
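Assay system: RD-HGA16 CHO cells with stable hTAAR1 and Gα16 / Reagent: EC80 β-phenethylamine stimulus / Doses: 3 µM, single point / Timing: dye loading 75 min at 37 °C, then 30 min room temperature / Measured by: Fluo-8 intracellular calcium dye fluorescence, real-time kinetic reads / Controls: vehicle wells and EC80 agonist wells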
TAAR1 agonist = agonists of human TAAR1; activation, % at 3 µM; AID 624467; Q96RJ0; CHO RD-HGA16 TAAR1, Fluo-8 calcium fluorescence; vehicle wells 0%, saturating PEA agonist 100%; 0.99% of 360,000 active;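 active = activation above the mean activation of all test compounds in the run plus 3 SD, cut at about 38% in these data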
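test system = CHO RD-HGA16 cells carrying human TAAR1 plus Gα16 | schedule = 17-24 h seeding, 75 min 37 °C dye, 30 min RT | compound dosing = 3 µM single concentration | control set = DMSO and PEA EC100 | replicates = n 1 | signal = Fluo-8 fluorescence, 5 s baseline then 140 s kinetic read | measure = percent activation vs PEA EC100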
OX1R antag-1 = blocks the human orexin 1 receptor | O43613 | OX1R-expressing cells, FRET antagonist read-out | inhibition, % at 6.6 µM | 1.8% of 330,000 active | AID 485270; in the data active = inhibition mostly above about 38%, no sharp cut-off; inactive = mostly below about 40%;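 note: 0% = agonist challenge alone and 100% = reference antagonist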
OX1R antag-2 = human HCRTR1 antagonism; CHO/OX1R cells, Fluo-8 calcium fluorescence, orexin A; AID 434989; O43613; 0.43% of 330,000 active; inhibition, % at 5 µM;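 active = inhibition above its plate's threshold, mean inhibition of all tested compounds on the plate plus 3 SD, cut at about 37% in these data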;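 note: 0% = orexin A challenge wells and 100% = SB-334867-A antagonist wells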
CHO parental Ca = counter-screen for OX1R antagonists: effect in parental CHO cells; parental CHO-K1, ATP-induced calcium, Fluo-8 fluorescence; inhibition, % at 5.6 µM; 0.63% of 330,000 active; AID 463079;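 active = inhibition above that plate's mean sample inhibition plus 3 SD, cut at about 26% in these data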;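 note: 0% = ATP-challenged DMSO wells and 100% = DMSO wells without ATP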
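Test system: untransfected parental CHO cell line. Compound: one dose, 5.6 µM nominal. Detection: intracellular calcium via Fluo-8 no-wash fluorescent dye. Measure: % inhibition. Benchmarks: ATP-challenged DMSO wells low, unchallenged DMSO wells high.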
GalR3 antagonist = antagonists of human GalR3; HEK293 GalR3-CNG cAMP membrane potential fluorescence; galR3 body fused to GalR1 C-terminus; 0.44% of 360,000 active; O60755; AID 651719; inhibition, % at 3 µM;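 active = inhibition above the screen-wide average plus 3 SD, cut at about 13% in these data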;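 note: forskolin and galanin both at EC90 stimulate the cells; cAMP rise reported by CNG channel membrane potential dye signal; 0% = forskolin plus galanin with DMSO and 100% = forskolin alone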
Target sequence (O60755 1-299 limits assumed): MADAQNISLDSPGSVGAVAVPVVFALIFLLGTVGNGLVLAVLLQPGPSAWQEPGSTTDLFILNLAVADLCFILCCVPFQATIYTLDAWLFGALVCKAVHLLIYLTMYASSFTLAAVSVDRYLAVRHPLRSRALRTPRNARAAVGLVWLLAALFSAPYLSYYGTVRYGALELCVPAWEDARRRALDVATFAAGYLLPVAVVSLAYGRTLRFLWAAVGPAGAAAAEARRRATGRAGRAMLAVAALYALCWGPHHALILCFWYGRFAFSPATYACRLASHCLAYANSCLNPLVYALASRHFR
* marks the source's active call; other numbers are inactive results; . = no result given. Compounds with a hit are over-represented: about 4.2% of the library has one in this group of screens.

SMILES	TAAR1 antagonist	TAAR1 agonist	OX1R antag-1	OX1R antag-2	CHO parental Ca	GalR3 antagonist
Oc1ccc(-c2nc(-c3ccc(O)c(O)c3)cs2)cc1	8.7	7.1	6.8	24.1	17.0	1.9
COC(=O)c1ccc(Cn2c(C)c(C(=O)Nc3cccc(Oc4ccccc4)c3)sc2=O)o1	48.7*	11.2	.	.	.	-0.9
O=C(NCc1ccc2c(c1)OCO2)C1CC(c2ccc(Cl)c(Cl)c2)=NO1 (stereo unspecified)	9.3	7.0	41.0	-2.8	-12.4	1.3
CCOC(=O)C1(C)Oc2cccnc2NC1=O (stereo unspecified)	-21.7	0.9	11.9	7.3	-12.2	-5.8
C[C@H](NC(=O)c1ccccc1)C(=O)OCC(=O)Nc1ccc2c(c1)OCO2	49.0*	1.5	8.1	8.6	-13.1	-4.9
Cc1nc2c(ccc3nc(NC(=O)c4ccc5c(c4)OCCO5)sc32)s1	-10.0	3.2	64.4*	20.2	-18.6	-9.8
O=c1[nH]c(N/N=C/c2ccc(O)cc2)nc2ccccc12	-5.4	8.8	13.3	-20.1	-8.7	-1.1
Cc1ccc(CN2C(=O)C(=O)c3cc(C)ccc32)cc1	32.7	4.8	-0.1	7.6	-11.2	-0.2
CCOc1ccccc1NC(=O)C1CCCCN1S(=O)(=O)c1ccc(F)cc1 (stereo unspecified)	-7.9	3.1	52.9*	31.9	-31.7	-5.2
NC(=O)c1ccc(C(=O)c2ccc([N+](=O)[O-])cc2)cc1	-7.4	3.1	70.2*	-3.9	-10.8	-4.5
COCCN(C(=S)Nc1ccc(C(C)C)cc1)C(C)c1cccs1 (stereo unspecified)	24.9	4.4	7.7	-11.1	2.0	-3.6
CCN1CCN(C(=S)c2ccc(SC)cc2)CC1	5.2	19.3	5.7	-15.1	-9.7	-0.8
CNCc1ccccc1Sc1ccc(OC)cc1	7.6	8.7	14.4	-11.0	-13.6	-1.4
CC(C)(C)[C@H]1COC(=O)[C@@H](Cc2ccc(F)cc2)CC/C=C/C[C@@H](CC(=O)N[C@H](CO)Cc2ccccc2)C(=O)N1	29.4	28.6	10.4	-24.2	-28.5	-5.0
COc1ccc(N=CC2=C(Nc3ccc(OC)cc3)c3c(C)nn(-c4ccccn4)c3CC2)cc1	.	.	19.8	19.9	30.6*	.
O=C1NC(=Nc2cccc(O)c2)S/C1=C\c1cccnc1	-21.0	3.6	18.4	-13.2	-8.6	0.7
C=CCn1c2ccccc2c2nnc(SCN3C(=O)c4ccccc4C3=O)nc21	50.7*	16.1	62.4	-20.9	-28.5	4.3
O=C(O)c1cccc(S(=O)(=O)Nc2cccc3ccccc23)c1	-13.1	-1.2	12.8	1.4	3.4	-3.8
CCCOC(=O)CN1C(=O)c2ccc(C(=O)OCCC)cc2C1=O	-37.0	5.7	28.4	-35.5	-1.5	1.3
CC(C)CC(NC(=O)C1CCCN1C(=O)CNC(=O)OCc1ccccc1)C(=O)O (stereo unspecified)	-12.6	-1.0	-2.4	-24.1	-1.8	-6.1
Cc1ccc(C(C)C)c(OCC(=O)NS(=O)(=O)c2ccc(Cl)cc2)c1	-14.4	-0.7	59.0*	-7.5	-12.9	-2.1
O=C(Cn1nnc(-c2ccccc2NC(=O)c2ccccc2F)n1)NC1CCCC1	15.4	-0.5	18.5	40.3	32.2*	-2.1
COc1ccc(CCNC(=O)c2ccc(=O)[nH]n2)cc1OC	-3.2	5.2	4.1	-3.0	39.6*	-0.1
Cc1ccc(N(Cc2ccc(C(=O)NC3CCCCC3)cc2)S(C)(=O)=O)cc1C	-5.2	5.6	10.2	-13.4	-8.9	-4.7
CCOC(=O)c1ccc(N2C(=O)C3CCOc4ccccc4C32)cc1 (stereo unspecified)	-17.5	1.6	6.0	-12.8	-15.2	-2.6
SMILES	TAAR1 antagonist	TAAR1 agonist	OX1R antag-1	OX1R antag-2	CHO parental Ca	GalR3 antagonist
CCOc1ccccc1N1CCN(C(=O)c2cccc(-c3ccc(O)cc3)c2)CC1	51.3*	13.7	19.4	-6.1	-12.3	-3.9
Cn1cc2cccc([N+](=O)[O-])c2n1	7.7	1.4	73.9*	-0.3	-1.4	-6.3
CN(C)S(=O)(=O)c1cccc2nsnc12	5.3	-0.9	35.2*	-8.0	-5.2	-4.8
COc1ccc(OC)c(NC(=O)c2ccc(-c3cccs3)cc2)c1	17.3	-2.5	55.1*	-11.2	-15.9	-2.9
CNS(=O)(=O)c1cc(Nc2ncnc3sccc23)ccc1C	7.2	4.5	62.7*	18.7	3.9	-11.0
CC1(C(=O)Nc2ccccc2)CCN1C(=O)C1(c2ccc(Cl)cc2)CC1 (stereo unspecified)	-2.9	2.5	.	.	.	0.9
C[C@H](CO)N1C[C@H](C)[C@@H](CN(C)S(=O)(=O)c2ccccc2)Oc2c(NC(=O)Cc3ccccc3)cccc2C1=O	13.5	5.4	3.7	-22.4	-14.4	-4.2
O=C(COC(=O)c1cccc(NC(=O)c2ccco2)c1)c1ccc(Br)cc1	61.7*	13.1	33.4	11.9	21.6	-5.6
O=C1c2ccccc2-c2cccnc21	-18.8	1.9	46.6*	-19.8	-4.3	-7.2
CC(C)Nc1nc(NC(C)(C)C)nc(Oc2ccc(=O)n(C)n2)n1	-0.6	39.5*	10.8	0.4	-15.5	-5.6
N=c1n(CCN2CCCCC2)c2ccccc2n1CC(=O)c1cccc([N+](=O)[O-])c1	-13.0	-0.9	30.0	-31.4	-25.4	-13.9
CCOC(=O)N1CCN(C(=O)C(=O)NNC(=O)COc2ccc(Cl)c(C)c2)CC1	-8.1	4.6	2.3	-11.9	-13.1	-3.7
O=c1c(O)c(-c2cccs2)oc2ccccc12	27.2	45.4*	24.2	18.7	49.0*	-2.9
Cc1ccc(S(=O)(=O)Nc2ccc3nc(N)sc3c2)cc1	23.4	4.9	18.5	32.0	33.8*	-8.4
O=C(Cn1cnc([N+](=O)[O-])n1)NCc1ccccc1	2.4	-0.5	72.0*	2.5	-2.0	2.2
CC1CCN(c2c(NCC3CCC(C(=O)N4CCc5ccccc5C4)CC3)c(=O)c2=O)CC1 (stereo unspecified)	-28.0	-0.1	23.3	-25.3	-14.0	8.4
NC(c1csc(Nc2nccc(C(F)(F)F)n2)n1)C1CCCCC1 (stereo unspecified)	29.8	44.3*	.	.	.	-6.1
OCCNc1ncnc2c1nnn2Cc1ccccc1	-17.2	1.7	.	.	.	-7.5
C=CCn1c(CSc2ccccc2[N+](=O)[O-])n[nH]c1=S	-9.0	-0.4	15.7	-37.5	1.5	-6.6
O=C(COC(=O)c1ccc([N+](=O)[O-])s1)Nc1ccc(F)cc1	12.7	3.6	41.5*	3.1	-2.0	-5.0
CC(Cc1cccs1)NC(=O)Nc1ccc(Cl)cc1 (stereo unspecified)	16.1	11.3	25.3	-0.2	-0.4	-2.5
Cc1ccc(NC(=O)CSc2ccc(C(N)=O)cc2[N+](=O)[O-])cc1C	2.1	1.1	10.6	-29.2	32.7*	-4.4
CC(C)n1c(=O)c2ccccc2n1Cc1cn(Cc2ccccc2)nn1	9.4	-0.8	.	.	.	-7.4
Cc1ccc(C(=O)NCC2CCCN2S(=O)(=O)c2cccs2)cc1C (stereo unspecified)	-2.4	-0.3	33.8*	-17.8	-7.0	-4.8
COCCNc1nc(NCc2cccs2)nc2ccsc12	103.9*	122.2*	.	.	.	-10.3
O=[N+]([O-])c1cnc(Sc2ccncn2)s1	-19.8	3.4	72.1*	17.9	23.8	1.7
